Tests used:
Details in all cases: stereoisomer not certain
UniProt L7MU75 = biological target: T1, UniProt L7MU75
T1 sequence (whole entry): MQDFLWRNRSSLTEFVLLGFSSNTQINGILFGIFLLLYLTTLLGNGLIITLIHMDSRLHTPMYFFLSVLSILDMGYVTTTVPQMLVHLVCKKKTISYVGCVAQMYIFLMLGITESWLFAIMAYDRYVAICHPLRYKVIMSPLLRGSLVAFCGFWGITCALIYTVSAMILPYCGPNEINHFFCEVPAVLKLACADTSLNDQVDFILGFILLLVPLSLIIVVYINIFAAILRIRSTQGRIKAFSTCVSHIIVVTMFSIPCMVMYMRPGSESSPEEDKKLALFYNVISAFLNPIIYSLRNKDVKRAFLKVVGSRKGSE
Method in brief: (§1)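 Values were gathered from published papers (main text and supplementary material), with extra details requested from the original authors when needed, and checked for typos and inconsistencies. Each receptor–molecule pair is called responsive (active) if the original authors judged the measured signal statistically different from baseline, and non-responsive (inactive) otherwise. Assay methods varied by source, often transient mammalian cell-line luciferase assays. Recorded details include cell line, G-protein, co-transfected protein and tags.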

UniProt L7N210 = biological target: T2, UniProt L7N210
T2 sequence (whole entry): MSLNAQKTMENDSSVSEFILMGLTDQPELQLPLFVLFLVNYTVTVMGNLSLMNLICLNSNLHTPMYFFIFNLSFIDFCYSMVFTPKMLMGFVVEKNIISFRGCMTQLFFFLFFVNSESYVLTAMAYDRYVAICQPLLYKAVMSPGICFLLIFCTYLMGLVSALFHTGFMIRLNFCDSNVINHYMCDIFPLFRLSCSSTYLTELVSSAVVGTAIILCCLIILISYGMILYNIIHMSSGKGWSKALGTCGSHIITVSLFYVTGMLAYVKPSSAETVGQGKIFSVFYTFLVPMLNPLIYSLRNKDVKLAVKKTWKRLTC
Method in brief: as §1

UniProt Q3KPB0 = biological target: T3, UniProt Q3KPB0
T3 sequence (whole entry): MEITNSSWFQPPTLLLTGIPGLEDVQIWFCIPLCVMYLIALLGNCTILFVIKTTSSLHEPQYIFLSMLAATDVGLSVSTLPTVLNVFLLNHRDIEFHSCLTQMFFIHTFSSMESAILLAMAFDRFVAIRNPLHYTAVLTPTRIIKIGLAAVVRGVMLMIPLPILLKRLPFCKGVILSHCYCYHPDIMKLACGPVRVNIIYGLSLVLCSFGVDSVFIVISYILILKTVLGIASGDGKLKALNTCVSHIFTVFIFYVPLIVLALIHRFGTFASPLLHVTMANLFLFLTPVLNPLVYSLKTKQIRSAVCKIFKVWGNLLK
Method in brief: as §1

UniProt Q3U0P3 = biological target: T4, UniProt Q3U0P3
T4 sequence (whole entry): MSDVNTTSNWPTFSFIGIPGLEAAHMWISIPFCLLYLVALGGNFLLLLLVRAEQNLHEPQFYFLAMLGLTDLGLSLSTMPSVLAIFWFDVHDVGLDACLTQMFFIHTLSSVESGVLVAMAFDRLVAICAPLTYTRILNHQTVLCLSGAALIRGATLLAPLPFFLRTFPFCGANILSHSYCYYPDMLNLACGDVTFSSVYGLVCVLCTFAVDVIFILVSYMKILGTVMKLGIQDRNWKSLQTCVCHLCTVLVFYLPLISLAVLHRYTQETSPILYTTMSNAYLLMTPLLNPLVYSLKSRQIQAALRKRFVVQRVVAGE
Method in brief: as §1

UniProt Q7TQU8 = biological target: T5, UniProt Q7TQU8
T5 sequence (whole entry): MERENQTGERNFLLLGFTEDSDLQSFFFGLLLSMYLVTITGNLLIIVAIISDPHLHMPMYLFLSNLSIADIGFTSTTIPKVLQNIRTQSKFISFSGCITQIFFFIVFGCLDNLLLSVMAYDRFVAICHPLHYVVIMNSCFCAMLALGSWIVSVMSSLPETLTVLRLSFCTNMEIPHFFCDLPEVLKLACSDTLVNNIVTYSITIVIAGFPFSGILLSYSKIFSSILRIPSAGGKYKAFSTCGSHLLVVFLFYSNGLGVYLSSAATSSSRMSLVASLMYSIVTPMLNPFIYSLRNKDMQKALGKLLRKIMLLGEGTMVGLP
Method in brief: as §1

UniProt Q7TQV4 = biological target: T6, UniProt Q7TQV4
T6 sequence (whole entry): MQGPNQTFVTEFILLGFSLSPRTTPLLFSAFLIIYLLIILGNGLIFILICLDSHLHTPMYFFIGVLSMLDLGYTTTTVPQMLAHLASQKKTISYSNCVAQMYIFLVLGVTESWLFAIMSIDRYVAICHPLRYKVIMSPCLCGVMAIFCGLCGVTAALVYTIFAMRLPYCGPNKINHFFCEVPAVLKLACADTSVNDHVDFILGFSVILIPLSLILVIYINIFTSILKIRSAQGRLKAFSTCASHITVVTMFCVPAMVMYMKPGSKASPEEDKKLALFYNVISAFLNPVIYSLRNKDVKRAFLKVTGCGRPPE
Method in brief: as §1

UniProt Q7TR71 = biological target: T7, UniProt Q7TR71
T7 sequence (whole entry): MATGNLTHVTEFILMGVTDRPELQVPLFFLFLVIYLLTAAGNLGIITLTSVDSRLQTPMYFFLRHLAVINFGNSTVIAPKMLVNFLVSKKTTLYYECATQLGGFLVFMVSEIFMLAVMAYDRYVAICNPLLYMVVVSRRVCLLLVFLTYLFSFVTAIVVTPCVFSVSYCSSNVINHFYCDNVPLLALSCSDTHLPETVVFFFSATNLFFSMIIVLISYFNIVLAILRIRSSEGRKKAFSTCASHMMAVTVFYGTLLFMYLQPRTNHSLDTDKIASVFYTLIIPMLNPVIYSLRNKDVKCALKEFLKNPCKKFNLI
Method in brief: as §1

UniProt Q7TR79 = biological target: T8, UniProt Q7TR79
T8 sequence (whole entry): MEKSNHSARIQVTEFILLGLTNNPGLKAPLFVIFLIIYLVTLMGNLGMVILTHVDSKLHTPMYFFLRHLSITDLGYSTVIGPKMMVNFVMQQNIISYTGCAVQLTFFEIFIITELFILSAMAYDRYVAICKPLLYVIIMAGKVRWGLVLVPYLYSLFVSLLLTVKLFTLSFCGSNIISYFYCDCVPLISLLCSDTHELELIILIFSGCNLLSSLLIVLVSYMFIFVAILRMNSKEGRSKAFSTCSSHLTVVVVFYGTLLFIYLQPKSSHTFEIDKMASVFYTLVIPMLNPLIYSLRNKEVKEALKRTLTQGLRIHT
Method in brief: as §1

UniProt Q7TRA3 = biological target: T9, UniProt Q7TRA3
T9 sequence (whole entry): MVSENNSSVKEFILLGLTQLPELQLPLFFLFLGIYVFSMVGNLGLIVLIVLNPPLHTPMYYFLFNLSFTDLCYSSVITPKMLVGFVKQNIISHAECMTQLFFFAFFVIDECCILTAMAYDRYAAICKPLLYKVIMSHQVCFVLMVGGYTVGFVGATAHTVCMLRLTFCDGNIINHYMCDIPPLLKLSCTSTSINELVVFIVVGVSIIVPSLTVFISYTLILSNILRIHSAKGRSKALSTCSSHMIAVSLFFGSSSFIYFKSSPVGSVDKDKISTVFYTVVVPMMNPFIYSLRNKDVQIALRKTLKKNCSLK
Method in brief: as §1

UniProt Q7TRE4 = biological target: T10, UniProt Q7TRE4
T10 sequence (whole entry): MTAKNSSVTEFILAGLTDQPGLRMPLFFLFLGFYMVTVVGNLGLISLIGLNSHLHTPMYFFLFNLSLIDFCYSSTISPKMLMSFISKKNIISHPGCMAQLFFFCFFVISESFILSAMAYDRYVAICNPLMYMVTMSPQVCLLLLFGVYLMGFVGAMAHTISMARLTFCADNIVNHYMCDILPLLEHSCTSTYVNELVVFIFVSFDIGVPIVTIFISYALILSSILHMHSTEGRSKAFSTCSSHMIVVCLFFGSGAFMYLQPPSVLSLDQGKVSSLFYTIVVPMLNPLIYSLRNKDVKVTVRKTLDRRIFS
Method in brief: as §1

Measured: odorant receptor agonist call

CCCCCOC(=O)CCCCC
inactive: all assays above

CCCCCCCC(C)=O
inactive: all assays above

CCCCCCC(C)=O
inactive: all assays above

O=C(c1ccccc1)c1ccccc1
active: UniProt L7MU75 | UniProt Q7TRA3
inactive: all other assays above

C=C(C)C1CCC(C)C(=O)C1 (stereo not drawn)
inactive: all assays above

CCCCCCOC(C)=O
inactive: all assays above

CCCCCCCCCCCO
inactive: UniProt L7MU75 | UniProt L7N210 | UniProt Q3KPB0 | UniProt Q3U0P3 | UniProt Q7TQU8 | UniProt Q7TR79

CCCC(C)C(=O)OCC (stereo not drawn)
inactive: UniProt L7MU75 | UniProt L7N210 | UniProt Q3KPB0 | UniProt Q3U0P3 | UniProt Q7TQU8 | UniProt Q7TR79

CC(C)=CCCC(C)=CCO
inactive: all assays above

CC1CCC(C(C)C)C(=O)C1 (stereo not drawn)
inactive: UniProt L7MU75 | UniProt L7N210 | UniProt Q3KPB0 | UniProt Q3U0P3 | UniProt Q7TQU8 | UniProt Q7TR79

Source: the M2OR odorant receptor database
